Test results as given in ChEMBL document CHEMBL4689842, “EUbOPEN Chemogenomics Library wave 1” (2021).

Test system: U2OS
Assay: Multiplex assay against U2OS
Assay type: toxicity, cell-based
Conditions: human
Procedure, shortened: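 At seeding, live cells were stained with Hoechst33342, BioTracker Green Microtubule Cytoskeleton Dye, MitoTracker Red and Annexin V Alexa Fluor 680. After compound addition they were imaged on a CQ1 microscope at 37°C and 5% CO2, and CellPathfinder machine-learning gating sorted them into Hoechst high-intensity objects or normal cells, with normal cells further split into healthy, pyknosed or fragmented nuclei and pyknosed cells into mitotic or apoptotic. Tubulin, mitochondrial-mass and membrane-permeability phenotypes are given as per cents of cells with healthy nuclei.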

[1] = 12 h, 1 µM, compound concentration 1 uM, replicate 1
[2] = 12 h, 1 µM, compound concentration 1 uM, replicate 2
[3] = 12 h, 10 µM, compound concentration 10 uM, replicate 1
[4] = 12 h, 10 µM, compound concentration 10 uM, replicate 2
[5] = 24 h, 1 µM, compound concentration 1 uM, replicate 1
[6] = 24 h, 1 µM, compound concentration 1 uM, replicate 2
[7] = 24 h, 10 µM, compound concentration 10 uM, replicate 1
[8] = 24 h, 10 µM, compound concentration 10 uM, replicate 2
[9] = 48 h, 1 µM, compound concentration 1 uM, replicate 1
[10] = 48 h, 1 µM, compound concentration 1 uM, replicate 2
[11] = 48 h, 10 µM, compound concentration 10 uM, replicate 1
[12] = 48 h, 10 µM, compound concentration 10 uM, replicate 2

## CCCS(=O)(=O)c1nc(NC2CC2)cc(-c2ccc3c(ccn3C3CC(C)(C)NC(C)(C)C3)c2)n1
[1]
  Population Apoptotic (%): 39%
  Population Fragmented Nuclei (%): 16%
  Population Healthy Nuclei (%): 62%
  Population Hoechst High Intensity Objects (%): 6%
  Population Membrane Permeable-Phenotype (%): 8%
  Population Mitochondria Different-Phenotype (%): 30%
  Population Mitotic Cells (%): 60%
  Population Normal (%): 93%
  Population Pyknosed Nuclei (%): 21%
  Population Tubulin-Different-Phenotype (%): 24%
  Total Cell Count: 588
[2]
  Population Apoptotic (%): 38%
  Population Fragmented Nuclei (%): 14%
  Population Healthy Nuclei (%): 71%
  Population Hoechst High Intensity Objects (%): 5%
  Population Membrane Permeable-Phenotype (%): 5%
  Population Mitochondria Different-Phenotype (%): 41%
  Population Mitotic Cells (%): 61%
  Population Normal (%): 94%
  Population Pyknosed Nuclei (%): 13%
  Population Tubulin-Different-Phenotype (%): 29%
  Total Cell Count: 1044
[3]
  Population Apoptotic (%): 86%
  Population Fragmented Nuclei (%): 83%
  Population Healthy Nuclei (%): 0%
  Population Hoechst High Intensity Objects (%): 6%
  Population Membrane Permeable-Phenotype (%): 0%
  Population Mitochondria Different-Phenotype (%): 0%
  Population Mitotic Cells (%): 13%
  Population Normal (%): 93%
  Population Pyknosed Nuclei (%): 16%
  Population Tubulin-Different-Phenotype (%): 0%
  Total Cell Count: 142
[4]
  Population Apoptotic (%): 92%
  Population Fragmented Nuclei (%): 75%
  Population Healthy Nuclei (%): 4%
  Population Hoechst High Intensity Objects (%): 7%
  Population Membrane Permeable-Phenotype (%): 100%
  Population Mitochondria Different-Phenotype (%): 38%
  Population Mitotic Cells (%): 7%
  Population Normal (%): 92%
  Population Pyknosed Nuclei (%): 19%
  Population Tubulin-Different-Phenotype (%): 84%
  Total Cell Count: 101
[5]
  Population Apoptotic (%): 50%
  Population Fragmented Nuclei (%): 16%
  Population Healthy Nuclei (%): 67%
  Population Hoechst High Intensity Objects (%): 10%
  Population Membrane Permeable-Phenotype (%): 5%
  Population Mitotic Cells (%): 50%
  Population Normal (%): 89%
  Population Pyknosed Nuclei (%): 16%
  Population Tubulin-Different-Phenotype (%): 9%
  Total Cell Count: 749
[6]
  Population Apoptotic (%): 22%
  Population Fragmented Nuclei (%): 15%
  Population Healthy Nuclei (%): 66%
  Population Hoechst High Intensity Objects (%): 5%
  Population Membrane Permeable-Phenotype (%): 10%
  Population Mitochondria Different-Phenotype (%): 21%
  Population Mitotic Cells (%): 77%
  Population Normal (%): 94%
  Population Pyknosed Nuclei (%): 18%
  Population Tubulin-Different-Phenotype (%): 29%
  Total Cell Count: 1113
[7]
  Population Apoptotic (%): 86%
  Population Fragmented Nuclei (%): 80%
  Population Healthy Nuclei (%): 0%
  Population Hoechst High Intensity Objects (%): 6%
  Population Membrane Permeable-Phenotype (%): 100%
  Population Mitochondria Different-Phenotype (%): 25%
  Population Mitotic Cells (%): 13%
  Population Normal (%): 93%
  Population Pyknosed Nuclei (%): 18%
  Population Tubulin-Different-Phenotype (%): 100%
  Total Cell Count: 151
[8]
  Population Apoptotic (%): 90%
  Population Fragmented Nuclei (%): 73%
  Population Healthy Nuclei (%): 10%
  Population Hoechst High Intensity Objects (%): 7%
  Population Membrane Permeable-Phenotype (%): 96%
  Population Mitochondria Different-Phenotype (%): 75%
  Population Mitotic Cells (%): 10%
  Population Normal (%): 92%
  Population Pyknosed Nuclei (%): 15%
  Population Tubulin-Different-Phenotype (%): 96%
  Total Cell Count: 104
[9]
  Population Apoptotic (%): 37%
  Population Fragmented Nuclei (%): 16%
  Population Healthy Nuclei (%): 69%
  Population Hoechst High Intensity Objects (%): 6%
  Population Membrane Permeable-Phenotype (%): 5%
  Population Mitochondria Different-Phenotype (%): 15%
  Population Mitotic Cells (%): 62%
  Population Normal (%): 93%
  Population Pyknosed Nuclei (%): 14%
  Population Tubulin-Different-Phenotype (%): 14%
  Total Cell Count: 831
[10]
  Population Apoptotic (%): 58%
  Population Fragmented Nuclei (%): 11%
  Population Healthy Nuclei (%): 68%
  Population Hoechst High Intensity Objects (%): 8%
  Population Membrane Permeable-Phenotype (%): 24%
  Population Mitochondria Different-Phenotype (%): 17%
  Population Mitotic Cells (%): 41%
  Population Normal (%): 91%
  Population Pyknosed Nuclei (%): 20%
  Population Tubulin-Different-Phenotype (%): 23%
  Total Cell Count: 1197
[11]
  Population Apoptotic (%): 90%
  Population Fragmented Nuclei (%): 81%
  Population Healthy Nuclei (%): 1%
  Population Hoechst High Intensity Objects (%): 7%
  Population Membrane Permeable-Phenotype (%): 100%
  Population Mitochondria Different-Phenotype (%): 37%
  Population Mitotic Cells (%): 9%
  Population Normal (%): 92%
  Population Pyknosed Nuclei (%): 16%
  Population Tubulin-Different-Phenotype (%): 75%
  Total Cell Count: 198
[12]
  Population Apoptotic (%): 80%
  Population Fragmented Nuclei (%): 73%
  Population Healthy Nuclei (%): 15%
  Population Hoechst High Intensity Objects (%): 8%
  Population Membrane Permeable-Phenotype (%): 97%
  Population Mitochondria Different-Phenotype (%): 81%
  Population Mitotic Cells (%): 19%
  Population Normal (%): 91%
  Population Pyknosed Nuclei (%): 10%
  Population Tubulin-Different-Phenotype (%): 94%
  Total Cell Count: 131
